ChEMBL document CHEMBL1130123, “Optimization of 3-(1H-indazol-3-ylmethyl)-1,5-benzodiazepines as potent, orally active CCK-A agonists” (J Med Chem, 1997)

Assays:
[1] = Total body clearance at an intravenous dose of 6.5 mg/kg in rat; format: ADME, organism-based; design: dose 6.5 mg/kg, route intravenous; conditions: in vivo
[2] = Oral bioavailability in Long-Evans rats at an peroral dose of 6.5 mg/kg; format: ADME, organism-based; conditions: rat, in vivo
[3] = target: T1, Cholecystokinin receptor type A (Homo sapiens, UniProt P32238); test: In vitro for binding affinity against human cholecystokinin type A receptor.
T1 sequence (P32238 whole entry): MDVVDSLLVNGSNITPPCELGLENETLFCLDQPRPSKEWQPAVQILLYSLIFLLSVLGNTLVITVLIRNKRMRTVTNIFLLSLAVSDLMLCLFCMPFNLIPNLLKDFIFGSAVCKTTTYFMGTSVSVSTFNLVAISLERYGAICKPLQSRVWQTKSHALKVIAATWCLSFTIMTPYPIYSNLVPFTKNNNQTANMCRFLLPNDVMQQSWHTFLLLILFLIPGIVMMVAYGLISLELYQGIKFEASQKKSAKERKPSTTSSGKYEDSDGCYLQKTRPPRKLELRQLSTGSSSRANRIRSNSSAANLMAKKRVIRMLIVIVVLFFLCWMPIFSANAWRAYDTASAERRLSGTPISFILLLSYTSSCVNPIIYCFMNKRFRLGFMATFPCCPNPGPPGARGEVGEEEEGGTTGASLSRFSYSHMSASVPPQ

[4] = Half life period at an intravenous dose of 6.5 mg/kg in rat; format: ADME, organism-based; design: dose 6.5 mg/kg, route intravenous; conditions: in vivo
[5] = system: Mus musculus; test: Peroral dose that produces a half maximal response in mouse gall bladder emptying assay (in vivo); format: functional; conditions: po
[6] = system: Mus musculus; test: Intraperitoneal dose that produces a half maximal response in mouse gall bladder emptying assay (in vivo); format: functional; conditions: ip
[7] = Maximum concentration at an peroral dose of 6.2 mg/kg in rat; format: ADME, organism-based; design: dose 6.2 mg/kg, route oral; conditions: in vivo, po
[8] = Volume of distribution at steady state at an intravenous dose of 6.5 mg/kg in rat; format: ADME, organism-based; design: dose 6.5 mg/kg, route intravenous; conditions: in vivo, read-out: Vss
[9] = system: Mus musculus; test: Maximal response at 1 nmol/kg peroral dose; format: functional
[10] = Maximum concentration at an intravenous dose of 6.5 mg/kg in rat; format: ADME, organism-based; design: dose 6.5 mg/kg, route intravenous; conditions: in vivo
[11] = species: Cavia porcellus; test: In vitro functional efficacy relative to CCK-8 in inducing contraction of the isolated guinea pig gallbladder (GPGB) at a 1 uM concentration.
In short: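 Isolated guinea pig gallbladder, ligand 1 μM, 30 min at 37 °C; maximal contraction expressed relative to CCK-8 (1 μM) = 100%; values ± 5%.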

[12] = species: Cavia porcellus; test: In vitro functional agonist activity in the isolated guinea pig gall bladder, concentration at which 50% of the maximal contraction observed was reported.; conditions: read-out: ED50 (the source's name)
[13] = Maximum concentration at an intravenous dose of 5.5 mg/kg in rat; format: ADME, organism-based; design: dose 5.5 mg/kg, route intravenous; conditions: in vivo
[14] = Maximum concentration at an peroral dose of 6.3 mg/kg in rat; format: ADME, organism-based; design: dose 6.3 mg/kg, route oral; conditions: in vivo, po
[15] = target: T2, Gastrin/cholecystokinin type B receptor (Homo sapiens, UniProt P32239); test: In vitro for binding affinity against human cholecystokinin type B receptor.
T2 sequence (P32239 whole entry): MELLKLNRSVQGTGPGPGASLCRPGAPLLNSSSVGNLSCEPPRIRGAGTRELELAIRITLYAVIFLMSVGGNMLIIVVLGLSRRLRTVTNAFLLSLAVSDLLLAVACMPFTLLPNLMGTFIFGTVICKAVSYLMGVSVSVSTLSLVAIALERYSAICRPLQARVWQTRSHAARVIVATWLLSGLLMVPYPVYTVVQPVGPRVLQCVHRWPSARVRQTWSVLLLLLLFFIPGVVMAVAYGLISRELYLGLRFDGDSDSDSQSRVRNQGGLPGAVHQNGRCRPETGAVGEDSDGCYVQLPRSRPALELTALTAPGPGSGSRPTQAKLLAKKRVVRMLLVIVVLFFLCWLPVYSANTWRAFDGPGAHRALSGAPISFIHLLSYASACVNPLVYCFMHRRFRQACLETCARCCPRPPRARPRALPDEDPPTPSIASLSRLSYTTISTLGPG

[16] = Volume of distribution at steady state at an intravenous dose of 5.5 mg/kg in rat; format: ADME, organism-based; design: dose 5.5 mg/kg, route intravenous; conditions: in vivo, read-out: Vss
[17] = system: Mus musculus; test: (§1) Maximal response at 0.5 umol/kg intraperitoneal dose; format: functional
[18] = Oral bioavailability in Long-Evans rats at an peroral dose of 6.3 mg/kg; format: ADME, organism-based; conditions: rat, in vivo
[19] = Total body clearance at an intravenous dose of 5.5 mg/kg in rat; format: ADME, organism-based; design: dose 5.5 mg/kg, route intravenous; conditions: in vivo
[20] = Half life period at an intravenous dose of 5.5 mg/kg in rat; format: ADME, organism-based; design: dose 5.5 mg/kg, route intravenous; conditions: in vivo
[21] = system: Mus musculus; test: Maximal response at 1 nmol/kg intraperitoneal dose; format: functional
[22] = system: Rattus norvegicus; test: Anorectic potency in rat was tested and intraperitoneal dose that produces a half maximal response (in vivo); format: functional; conditions: ip
[23] = system: Rattus norvegicus; test: as §1; format: functional

For `COc1ccc(N(C(=O)CN2C(=O)C(C)(Cc3nn(C)c4ccccc34)C(=O)N(c3ccccc3)c3ccccc32)C(C)C)cc1` (configuration not stated), the clearance [1] was 31 mL/min/kg, the bioavailability [2] was 4% and the IC50 [3] was 38.9 nM. It also gave a half-life [4] of 450 min, an ED50 [5] of 0.45 µmol/kg and an ED50 [6] of 0.01 µmol/kg. For the same compound, the Cmax [7] was 20 ng/mL, the Vd [8] was 11.1 L/kg and the Max [9] was 75%. The Cmax [10] was 3270 ng/mL, the Max [11] was 60% and the EC50 [12] was 240 nM.
Compound `COc1ccc(N(C(=O)CN2C(=O)C(Cc3coc4ccccc34)C(=O)N(c3ccccc3)c3ccccc32)C(C)C)cc1` (configuration not stated) has a Max [11] of 40%.
Work on `COc1ccc(N(C(=O)CN2C(=O)C(Cc3n[nH]c4ccccc34)(OC)C(=O)N(c3ccccc3)c3ccccc32)C(C)C)cc1` (configuration not stated) yielded a Cmax [13] of 4900 ng/mL, a Cmax [14] of 90 ng/mL and an IC50 [3] of 14.5 nM. It also gave an IC50 [15] of 3630 nM, an ED50 [5] of 0.1 µmol/kg and a Vd [16] of 7.63 L/kg. It also gave an ED50 [6] of 0.0003 µmol/kg, a Max [17] of 52% and a bioavailability [18] of 5%. The clearance [19] was 35 mL/min/kg, the Max [9] was 72% and the Max [11] was 70%. For the same compound, the EC50 [12] was 70 nM, the half-life [20] was 204 min and the Max [21] was 89%.
In the case of `CC(C)(C)N(C(=O)CN1C(=O)C(Cc2n[nH]c3ccccc23)C(=O)N(c2ccccc2)c2ccccc21)c1ccccc1` (configuration not stated), the IC50 [3] is reported as 891 nM, the Max [11] is reported as 90% and the EC50 [12] is reported as 110 nM.
For `O=C1C(Cc2n[nH]c3ccccc23)C(=O)N(c2ccccc2)c2ccccc2N1CC(=O)N(c1ccccc1)C1CC1` (configuration not stated), the IC50 [3] was 525 nM, the IC50 [15] was 25.1 nM and the Max [11] was 70%. The EC50 [12] was 20 nM.
In the case of `COc1ccc(N(C(=O)CN2C(=O)C(Cc3n[nH]c4ccccc34)C(=O)N(c3ccccc3)c3ccccc32)C2CCCC2)cc1` (configuration not stated), the IC50 [3] is reported as 17 nM, the IC50 [15] is reported as 776 nM and the Max [11] is reported as 90%. It also gave an EC50 [12] of 40 nM.
`COc1ccc(N(C(=O)CN2C(=O)C(Cc3c[nH]c4ccccc34)C(=O)N(c3ccccc3)c3ccccc32)C(C)C)cc1` (configuration not stated) showed an ED50 [5] of 0.1 µmol/kg, an ED50 [6] of 0.0038 µmol/kg and a Max [9] of 74%. For the same compound, the Max [21] was 90%.
Work on `CC(C)N(C(=O)CN1C(=O)C(Cc2n[nH]c3ccccc23)C(=O)N(c2ccccc2)c2ccccc21)c1ccc2c(c1)OCO2` (configuration not stated) yielded an IC50 [3] of 355 nM, an IC50 [15] of 724 nM and a Max [11] of 100%. For the same compound, the EC50 [12] was 20 nM.
With `COc1ccc(N(C(=O)CN2C(=O)C(Cc3c[nH]c4ccccc34)(OC)C(=O)N(c3ccccc3)c3ccccc32)C(C)C)cc1` (configuration not stated) the IC50 [3] was 13.8 nM, the IC50 [15] was 29500 nM and the Max [9] was 54%. The Max [11] was 60%, the EC50 [12] was 150 nM and the Max [21] was 84%.
With `COc1ccc(N(C(=O)CN2C(=O)C(Cc3n[nH]c4cc(F)ccc34)C(=O)N(c3ccccc3)c3ccccc32)C(C)C)cc1` (configuration not stated) the IC50 [3] was 29.5 nM, the IC50 [15] was 589 nM and the Max [11] was 100%. For the same compound, the EC50 [12] was 40 nM.
`COc1ccc(N(C(=O)CN2C(=O)C(Cc3nn(C)c4ccccc34)C(=O)N(c3ccccc3)c3ccccc32)C(C)C)cc1` (configuration not stated) showed an ED50 [22] of 0.22 µmol/kg, an ED50 [5] of 0.03 µmol/kg and an ED50 [6] of 0.0008 µmol/kg. The Max [23] was 98%, the Max [9] was 84% and the Max [21] was 83%.
`CC(C)N(C(=O)CN1C(=O)C(Cc2n[nH]c3ccccc23)C(=O)N(c2ccccc2)c2ccccc21)c1ccc(F)cc1` (configuration not stated) showed an IC50 [3] of 138 nM, an IC50 [15] of 479 nM and a Max [11] of 100%. For the same compound, the EC50 [12] was 60 nM.
`COc1ccc(N(C(=O)CN2C(=O)C(Cc3n[nH]c4cccnc34)C(=O)N(c3ccccc3)c3ccccc32)C(C)C)cc1` (configuration not stated) showed a Max [11] of 40%.
`COc1ccc(N(C(=O)CN2C(=O)C(Cc3nsc4ccccc34)C(=O)N(c3ccccc3)c3ccccc32)C(C)C)cc1` (configuration not stated) gave a Max [11] of 30%.
`COc1ccccc1N(C(=O)CN1C(=O)C(Cc2n[nH]c3ccccc23)C(=O)N(c2ccccc2)c2ccccc21)C(C)C` (configuration not stated) showed an IC50 [15] of 129 nM, a Max [11] of 40% and an EC50 [12] of 830 nM.
